Assay results reported in ChEMBL document CHEMBL3576866, “Discovery of a Cyclic Boronic Acid β-Lactamase Inhibitor (RPX7009) with Utility vs Class A Serine Carbapenemases” (J Med Chem, 2015).

Columns and labels:
[1] = target: T1, Class A carbapenemase (Enterobacter cloacae) (UniProt A7WP95); assay: Inhibition of Enterobacter cloacae ECL1058 KPC-3 assessed as ertapenem MIC at 4 ug/ml by broth microdilution method
T1 sequence (whole entry): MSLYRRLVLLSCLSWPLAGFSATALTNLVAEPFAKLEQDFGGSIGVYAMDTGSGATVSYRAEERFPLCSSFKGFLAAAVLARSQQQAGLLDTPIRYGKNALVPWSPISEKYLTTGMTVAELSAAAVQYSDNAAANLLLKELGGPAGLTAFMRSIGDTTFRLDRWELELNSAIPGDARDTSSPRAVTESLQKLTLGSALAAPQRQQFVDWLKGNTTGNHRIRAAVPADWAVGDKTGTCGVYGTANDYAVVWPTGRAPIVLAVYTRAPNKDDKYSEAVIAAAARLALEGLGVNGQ

[2] = target: T1, Class A carbapenemase (Enterobacter cloacae); assay: Inhibition of Enterobacter cloacae ECL1058 KPC-3 assessed as biapenem MIC at 4 ug/ml by broth microdilution method
Homo sapiens [3] = assay: Clearance in human at 1 g administered as 3 hrs of infusion; type: ADME, organism-based; conditions: in vivo, iv
[4] = Inhibition of elastase (unknown origin) using Suc-AAPA-pNA as substrate preincubated for 10 mins followed by substrate addition measured for 30 mins by spectrophotometric analysis; design: species or system Homo sapiens
How it was run: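 Elastase from a commercial source in 25 mM Tris-HCl, pH 8.0. Inhibitor at various concentrations was preincubated 10 min at 37 °C. Suc-AAPA-pNA (listed at 50 μM) was added and absorbance followed for 30 min. Rates were relative to untreated; IC50 is the concentration giving 50% inhibition.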

[5] = target: T2, Beta-lactamase SHV-1 (Klebsiella pneumoniae) (UniProt P0AD64); assay: Inhibition of Klebsiella pneumoniae KP1082 SHV-1 assessed as imipenem MIC at 4 ug/ml by broth microdilution method
T2 sequence (whole entry): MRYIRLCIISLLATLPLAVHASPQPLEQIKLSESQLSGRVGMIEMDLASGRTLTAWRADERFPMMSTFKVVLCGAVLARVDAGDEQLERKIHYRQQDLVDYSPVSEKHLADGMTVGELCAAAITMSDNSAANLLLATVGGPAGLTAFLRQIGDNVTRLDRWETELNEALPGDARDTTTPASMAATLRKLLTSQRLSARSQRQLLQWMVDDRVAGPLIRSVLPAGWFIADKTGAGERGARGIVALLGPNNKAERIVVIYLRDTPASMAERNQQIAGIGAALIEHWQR

Homo sapiens [6] = assay: Toxicity in human at 250 to 1500 mg administered as 3 hrs of infusion; type: organism-based; conditions: in vivo, iv
How it was run: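 Phase 1 study in 36 normal (healthy) volunteers under GCP. Single 3 h infusions were given at 250, 500, 750, 1000, 1250 or 1500 mg, and drug-related adverse events were recorded.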

[7] = target: Beta lactamase TEM-1 (Klebsiella pneumoniae) (UniProt Q7B899); assay: Inhibition of Klebsiella pneumoniae KP1087 TEM-1 assessed as meropenem MIC at 4 ug/ml by broth microdilution method
How it was run: (§1)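 CLSI broth microdilution (M07-A9, 2012) MIC of the carbapenem against clinical serine carbapenemase-producing strain, tested alone and with the inhibitor held at a fixed 4 μg/mL.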

[8] = target: Beta lactamase TEM-1 (Klebsiella pneumoniae) (UniProt Q7B899); assay: Inhibition of Klebsiella pneumoniae KP1084 TEM-1 assessed as biapenem MIC at 4 ug/ml by broth microdilution method
Klebsiella pneumoniae [9] = assay: Inhibition of Klebsiella pneumoniae KP1087 CTX-M-15 assessed as meropenem MIC at 4 ug/ml by broth microdilution method; how it was run: as §1
[10] = target: Carbapenem-hydrolyzing beta-lactamase KPC (Klebsiella oxytoca) (UniProt Q848S6); assay: Inhibition of Klebsiella oxytoca KX1019 KPC-2 assessed as biapenem MIC at 4 ug/ml by broth microdilution method
Klebsiella pneumoniae [11] = assay: Inhibition of Klebsiella pneumoniae KP1004 SHV-11 assessed as meropenem MIC at 4 ug/ml by broth microdilution method; how it was run: as §1
Klebsiella oxytoca [12] = assay: Inhibition of Klebsiella oxytoca KX1019 OXA-2 assessed as biapenem MIC at 4 ug/ml by broth microdilution method
Klebsiella pneumoniae [13] = assay: Inhibition of Klebsiella pneumoniae KP1082 KPC-2 assessed as biapenem MIC at 4 ug/ml by broth microdilution method; how it was run: as §1
Klebsiella pneumoniae [14] = assay: Inhibition of Klebsiella pneumoniae KP1088 SHV-11 assessed as meropenem MIC at 4 ug/ml by broth microdilution method
How it was run: (§2)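 CLSI broth microdilution (M07-A9, 2012) against the clinical K. pneumoniae isolate. Carbapenem MICs were read alone and with 9f held at a fixed 4 μg/mL.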

Klebsiella pneumoniae [15] = assay: Inhibition of Klebsiella pneumoniae KP1087 KPC-2 assessed as imipenem MIC at 4 ug/ml by broth microdilution method
How it was run: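 CLSI broth microdilution (M07-A9) against clinical K. pneumoniae strain KP1087 (KPC-2, CTX-M-15, SHV-11, TEM-1); carbapenem MIC (μg/mL) read with the inhibitor held at a fixed 4 μg/mL, alongside carbapenem alone.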

[16] = target: Beta-lactamase (Enterobacter cloacae) (UniProt G8A3U3); assay: Inhibition of Enterobacter cloacae ECL1003 TEM assessed as cefepime MIC at 4 ug/ml by broth microdilution method
Klebsiella pneumoniae [17] = assay: Inhibition of Klebsiella pneumoniae KP1010 SHV-12 assessed as cefepime MIC at 4 ug/ml by broth microdilution method
How it was run: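 CLSI broth microdilution (M07-A9) against clinical strains expressing serine β-lactamases.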

Klebsiella pneumoniae [18] = assay: Inhibition of Klebsiella pneumoniae KP1008 KPC-2 assessed as imipenem MIC at 4 ug/ml by broth microdilution method; how it was run: as §1
Klebsiella pneumoniae [19] = assay: Inhibition of Klebsiella pneumoniae KP1088 SHV-11 assessed as ertapenem MIC at 4 ug/ml by broth microdilution method; how it was run: as §2
Klebsiella oxytoca [20] = assay: Inhibition of Klebsiella oxytoca KX1017 OXA-2 assessed as imipenem MIC at 4 ug/ml by broth microdilution method
[21] = target: Class A carbapenemase KPC-2 (Escherichia coli) (UniProt A8DS27); assay: Inhibition of Escherichia coli EC1007 KPC-3 assessed as biapenem MIC at 4 ug/ml by broth microdilution method
Chymase = Chymase (Homo sapiens, UniProt P23946); assay: Inhibition of chymase (unknown origin) using Suc-AAPF-AMC as substrate preincubated for 10 mins followed by substrate addition measured for 30 mins by spectrophotometric analysis
How it was run: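 Commercial chymase in 100 mM Tris, pH 8.0, 2 M NaCl, 0.01% Triton X-100. Mixed with inhibitor at various concentrations for 10 min at 37 °C before Suc-AAPF-AMC (listed at 40 μM), then fluorescence followed for 30 min. Rates were taken relative to a no-treatment control; IC50 is the concentration giving 50% inhibition.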

Klebsiella oxytoca [22] = assay: Inhibition of Klebsiella oxytoca KX1017 SHV-30 assessed as ertapenem MIC at 4 ug/ml by broth microdilution method
[23] = Half life in rat at 100 mg/kg, iv administered as 0.5 hrs infusion by HPLC-MS method; type: ADME, organism-based; conditions: in vivo
[24] = target: Beta lactamase TEM-1 (Klebsiella pneumoniae) (UniProt Q7B899); assay: Inhibition of Klebsiella pneumoniae KP1087 TEM-1 assessed as ertapenem MIC at 4 ug/ml by broth microdilution method; how it was run: as §1

Chain of Chymase (P23946 whole entry): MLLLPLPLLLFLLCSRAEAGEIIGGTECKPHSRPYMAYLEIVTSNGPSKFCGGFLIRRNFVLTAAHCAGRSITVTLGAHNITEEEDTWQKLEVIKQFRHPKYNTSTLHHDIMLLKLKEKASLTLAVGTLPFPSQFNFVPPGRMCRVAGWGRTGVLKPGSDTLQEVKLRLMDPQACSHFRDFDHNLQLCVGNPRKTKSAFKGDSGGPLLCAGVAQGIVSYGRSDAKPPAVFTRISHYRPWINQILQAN

O=C(O)C[C@@H]1CC[C@H](NC(=O)Cc2cccs2)B(O)O1 [VABORBACTAM]
MIC [1]: 0.25 µg/mL | MIC [2]: < 0.06 µg/mL | clearance (Homo sapiens [3]): 12.8 L/h | IC50 [4]: > 1000 µM | MIC [5]: 0.13 µg/mL | Activity (Homo sapiens [6]): Non-toxic | MIC [7]: 1 µg/mL | MIC [8]: 0.25 µg/mL | MIC (Klebsiella pneumoniae [9]): 1 µg/mL | MIC [10]: 0.25 µg/mL | MIC (Klebsiella pneumoniae [11]): ≤ 0.06 µg/mL | MIC (Klebsiella oxytoca [12]): 0.25 µg/mL | MIC (Klebsiella pneumoniae [13]): ≤ 0.06 µg/mL | MIC (Klebsiella pneumoniae [14]): ≤ 0.06 µg/mL | MIC (Klebsiella pneumoniae [15]): 0.25 µg/mL | MIC [16]: 8 µg/mL | MIC (Klebsiella pneumoniae [17]): 0.25 µg/mL | MIC (Klebsiella pneumoniae [18]): ≤ 0.06 µg/mL | MIC (Klebsiella pneumoniae [19]): ≤ 0.06 µg/mL | MIC (Klebsiella oxytoca [20]): 0.13 µg/mL | MIC [21]: < 0.06 µg/mL | IC50 (Chymase): > 1000 µM | MIC (Klebsiella oxytoca [22]): 0.25 µg/mL | half-life [23]: 25.2 min | MIC [24]: 2 µg/mL
